Reference: ChEMBL document CHEMBL1145412, “Impact of the 3,6,9-trioxadecyloxy group on desazadesferrithiocin analogue iron clearance and organ distribution” (J Med Chem, 2007)

What was measured:
Sapajus apella [1] = experiment: Iron-clearing efficiency in iron-loaded Cebus apella assessed as excretion in stool at 75 umol/kg, po relative to control; format: functional
In short: (§1)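 Iron-loaded Cebus apella monkeys given the chelator orally, prepared as for rats except some solubilized in 40% Cremophor RH-40/water. Feces and urine collected at 24 h intervals from 4 d before to 5 d after dosing; iron by flame AAS. Efficiency = (2-day post-drug iron output minus 4-day pre-drug mean) / theoretical 2:1 output, %. Stool/urine split given. Mean ± SEM.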

[2] = Ratio of iron clearing efficiency in iron-overloaded Cebus apella to non-iron-overloaded Sprague-Dawley rat; format: functional
In short: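 Performance ratio = mean ICE in iron-overloaded primates divided by mean ICE in non-overloaded rats.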

Rattus norvegicus [3] = experiment: Iron-clearing efficiency in non-iron overloaded Sprague-Dawley rat assessed as excretion in bile at 300 umol/kg, po relative to control; format: functional
In short: (§2)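 Male Sprague-Dawley rats (400-450 g), bile-duct cannulated and not iron overloaded, given one oral 300 µmol/kg dose. Given in water, as monosodium salt (1 equiv NaOH) or in 40% Cremophor. Bile collected every 3 h for up to 48 h and urine every 24 h; iron by flame AAS. Efficiency = (treated minus control iron excretion) / theoretical 2:1 output, %; bile/urine split given.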

Rattus norvegicus [4] = experiment: Iron-clearing efficiency in non-iron overloaded Sprague-Dawley rat assessed as excretion in urine at 300 umol/kg, po relative to control; format: functional; in short: as §2
Sapajus apella [5] = experiment: Iron-clearing efficiency in iron-loaded Cebus apella assessed as excretion in urine at 75 umol/kg, po relative to control; format: functional; in short: as §1
Rattus norvegicus [6] = experiment: Iron clearance in non-iron overloaded Sprague-Dawley rat at 300 umol/kg, po at 3 hrs; format: functional
In short: (§3)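 Male Sprague-Dawley rats (400-450 g) with bile-duct cannulation and no iron overload, given a single oral 300 µmol/kg dose. Bile collected at 3 h intervals for up to 48 h. Iron measured by flame atomic absorption and reported as µg iron per kg body weight at each interval.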

Rattus norvegicus [7] = experiment: Iron-clearing efficiency in non-iron overloaded Sprague-Dawley rat at 300 umol/kg, po relative to control; format: functional; in short: as §2
[8] = Partition coefficient, log P in TRIS buffer at pH 7.4; format: physicochemical
In short: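 Shake-flask direct method in TRIS buffer, pH 7.4. Reported as log of the fraction in the octanol layer (log Papp).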

Sapajus apella [9] = experiment: Iron-clearing efficiency in iron-loaded Cebus apella at 75 umol/kg, po relative to control; format: functional; in short: as §1
Kidney [10] = experiment: Distribution in kidney in non-iron overloaded Sprague-Dawley rat at 300 umol/kg, sc after 0.5 hrs; format: ADME, organism-based; settings: in vivo
In short: (§4)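 Tissue distribution: rats dosed once sc at 300 µmol/kg. Plasma, kidney, liver, heart and pancreas sampled at 0.5, 1, 2 and 4 h. Plasma chelator reported in µM and tissue levels as nmol compound per g wet weight. n = 3 per time point.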

Kidney [11] = experiment: Distribution in kidney in non-iron overloaded Sprague-Dawley rat at 300 umol/kg, sc after 1 hr; format: ADME, organism-based; settings: in vivo; in short: as §4
Kidney [12] = experiment: Distribution in kidney in non-iron overloaded Sprague-Dawley rat at 300 umol/kg, sc after 2 hrs; format: ADME, organism-based; settings: in vivo; in short: as §4
Kidney [13] = experiment: Distribution in kidney in non-iron overloaded Sprague-Dawley rat at 300 umol/kg, sc after 4 hrs; format: ADME, organism-based; settings: in vivo; in short: as §4
Liver [14] = experiment: Distribution in liver in non-iron overloaded Sprague-Dawley rat at 300 umol/kg, sc after 0.5 hrs; format: ADME, organism-based; settings: in vivo; in short: as §4
Liver [15] = experiment: Distribution in liver in non-iron overloaded Sprague-Dawley rat at 300 umol/kg, sc after 1 hr; format: ADME, organism-based; settings: in vivo; in short: as §4
[16] = Distribution in plasma in non-iron overloaded Sprague-Dawley rat at 300 umol/kg, sc after 0.5 hrs; format: ADME, organism-based; in short: as §4
Plasma [17] = experiment: Distribution in plasma in non-iron overloaded Sprague-Dawley rat assessed as decrease in concentration at 300 umol/kg, sc after 1 hr; format: ADME, organism-based; set-up: scale not given: the % may be the effect or the level left; settings: in vivo; in short: as §4
Plasma [18] = experiment: Distribution in plasma in non-iron overloaded Sprague-Dawley rat assessed as decrease in concentration at 300 umol/kg, sc after 2 hrs; format: ADME, organism-based; set-up: scale not given: the % may be the effect or the level left; settings: in vivo; in short: as §4
Plasma [19] = experiment: Distribution in plasma in non-iron overloaded Sprague-Dawley rat assessed as decrease in concentration at 300 umol/kg, sc after 4 hrs; format: ADME, organism-based; set-up: scale not given: the % may be the effect or the level left; settings: in vivo; in short: as §4
[20] = Distribution in pancreas per wet weight in non-iron overloaded Sprague-Dawley rat at 300 umol/kg, sc after 2 hrs; settings: in vivo
Rattus norvegicus [21] = experiment: Iron clearing efficiency in non-iron overloaded Sprague-Dawley rat at 300 umol/kg, po in presence of 250 mg/kg/dose sodium benzoate; format: functional
In short: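 Bile-duct-cannulated rats given the chelator orally at 300 µmol/kg. Sodium benzoate in distilled water, 250 mg/kg/dose sc, given 0.5 h before the chelator and then hourly for five more doses. Iron in bile and urine measured by flame AAS. Efficiency = (treated minus control iron excretion) / theoretical output for a 2:1 complex, as percent.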

Rattus norvegicus [22] = experiment: Iron-clearing efficiency in non-iron overloaded Sprague-Dawley rat at 300 umol/kg, po after 48 hrs relative to control; format: functional; in short: as §2
Rattus norvegicus [23] = experiment: Iron-clearing efficiency in non-iron overloaded Sprague-Dawley rat assessed as excretion in bile at 300 umol/kg, po after 48 hrs relative to control; format: functional; in short: as §2
Rattus norvegicus [24] = experiment: Iron-clearing efficiency in non-iron overloaded Sprague-Dawley rat assessed as excretion in urine after 48 hrs at 300 umol/kg, po relative to control; format: functional; in short: as §2
Rattus norvegicus [25] = experiment: Iron clearance in non-iron overloaded Sprague-Dawley rat at 300 umol/kg, po at 6 hrs; format: functional; in short: as §3

Row | SMILES | Activity (Sapajus apella [1]) [%] | Ratio [2] | Activity (Rattus norvegicus [3]) [%] | Activity (Rattus norvegicus [4]) [%] | Activity (Sapajus apella [5]) [%] | Activity (Rattus norvegicus [6]) [µg/kg] | Drug uptake (Kidney [10]) [nmol/g] | Drug uptake (Kidney [11]) [nmol/g] | Drug uptake (Kidney [12]) [nmol/g] | Drug uptake (Kidney [13]) [nmol/g] | Drug uptake (Liver [14]) [nmol/g] | Drug uptake (Liver [15]) [nmol/g] | concentration at 0.5 h [16] [µM] | Activity (Plasma [17]) [%] | Activity (Plasma [18]) [%] | Activity (Plasma [19]) [%] | Drug uptake [20] [nmol/g] | other results
1 | COc1ccc(O)c(C2=N[C@@](C)(C(=O)[O-])CS2)c1.[Na+] | 94 | 3 | 95 | 5 | 6 |  |  |  |  |  |  |  |  |  |  |  |  | 
2 | C[C@]1(C(=O)[O-])CSC(c2cc(O)ccc2O)=N1.[Na+] | 88 | 12.6 | 99 | 1 | 12 |  |  |  |  |  |  |  |  |  |  |  |  | 
3 | COCCOCCOCCOc1ccc(O)c(C2=N[C@@](C)(C(=O)[O-])CS2)c1.[Na+] | 56 | 1 | 98 | 2 | 44 | 388 | 643 | 435 | 321 | 116 | 483 | 315 | 324 | 39 | 54 | 82 | 30 | Activity (Rattus norvegicus [7]): 8%; logD [8]: -1.27; Activity (Sapajus apella [9]): 8.1%
4 | C[C@]1(C(=O)[O-])CSC(c2ccc(O)cc2O)=N1.[Na+] [DEFERITRIN SODIUM] | 88 |  | 100 | 0 | 12 | 68 |  | 179 |  | 27 |  |  |  |  |  |  |  | Activity (Rattus norvegicus [21]): 12%
5 | COCCOCCOCCOc1ccc(C2=N[C@@](C)(C(=O)O)CS2)c(O)c1 | 96 |  | 90 | 10 | 4 | 183 | 368 | 252 | 41 | 34 | 339 | 315 | 194 | 28 | 92 | 97 | 30 | Activity (Rattus norvegicus [21]): 8.8%
6 | COc1cccc(C2=N[C@@](C)(C(=O)[O-])CS2)c1O.[Na+] | 91 | 1.8 |  |  | 9 |  |  |  |  |  |  |  |  |  |  |  |  | Activity (Rattus norvegicus [22]): 12.4%; Activity (Rattus norvegicus [23]): 99%; Activity (Rattus norvegicus [24]): 1%
7 | C[C@]1(C(=O)[O-])CSC(c2cccc(O)c2O)=N1.[Na+] | 83 | 5 | 98 | 2 | 17 |  |  |  |  |  |  |  |  |  |  |  |  | Activity (Rattus norvegicus [7]): 4.6%
8 | COc1ccc(C2=N[C@@](C)(C(=O)[O-])CS2)c(O)c1.[Na+] | 91 |  | 98 | 2 | 9 |  |  |  |  |  |  |  |  |  |  |  |  | 
9 | COCCOCCOCCOc1cccc(C2=N[C@@](C)(C(=O)[O-])CS2)c1O.[Na+] | 72 | 2.3 |  |  | 28 |  | 280 | 259 | 145 | 90 | 242 | 318 | 62 | 26 | 61 | 79 | 16 | Activity (Rattus norvegicus [25]): 287 µg/kg; Activity (Rattus norvegicus [22]): 10.6%; Activity (Rattus norvegicus [23]): 95%; Activity (Rattus norvegicus [24]): 5%; logD [8]: -1.22; Activity (Sapajus apella [9]): 24.5%
